Legend:
[1] = Biodistribution of [125I]- compound in a monkey kidneys. 1 hr after intravenous injection. the value expressed in %dose/gram; conditions: simiiformes, in vivo
[2] = Biodistribution of […] in a monkey thyroid. 1 hr after intravenous injection. the value expressed in %dose/gram; assay type: ADME, organism-based, Thyroid gland; conditions: simiiformes, in vivo
In short: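 Monkey sedated with ketamine and anesthetized with nembutal, then given ~100 μCi [125I] label (~7 mCi/mg) intravenously. Killed 1 h later by nembutal overdose. Organs dissected, weighed and counted. % dose per organ found against diluted injected-dose aliquots; % dose per gram also reported; brain/blood from per-gram values. Single animal.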

Rattus norvegicus [3] = species on record: Rattus norvegicus; assay: Effect of specific activity of compound on biodistribution in rats brain to blood ratio 1 hr after injection at the dose of 2.5 mg value expressed in % dose per gram ratio; assay type: ADME, organism-based
In short: (§1)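 Rats received an intravenous injection of the I-125 labeled diamine with added unlabeled carrier (6.25, 2.5, 0.25 or 0.025 mg per dose). At 1 h, organs were counted. Percent dose per organ came from comparing tissue radioactivity with diluted aliquots of the injected dose. Values are the average and range of 3 rats. Brain/blood ratio was taken from % dose per gram, calculated using mean organ weights (brain 1.65 g; blood 18 g).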

Rattus norvegicus [4] = species on record: Rattus norvegicus; assay: Effect of specific activity of compound on biodistribution in rats brain to blood ratio 1 hr after injection at the dose of 6.25 mg value expressed in % dose per gram ratio; assay type: ADME, organism-based
In short: as §1

Rattus norvegicus [5] = species on record: Rattus norvegicus; assay: Effect of specific activity of compound on biodistribution in rats brain to blood ratio 1 hr after injection at the dose of 0.25 mg value expressed in % dose per gram ratio; assay type: ADME, organism-based
In short: as §1

Rattus norvegicus [6] = assay: Biodistribution of I-125 labeled compound in rat lungs, 2 min after intravenous injection. value expressed in average % dose per organ; value may range from 15.7 to 18.7; assay type: ADME, organism-based, Lung; conditions: in vivo
Rattus norvegicus [7] = assay: Biodistribution of I-125 labeled compound in rat muscle, 2 min after intravenous injection value expressed in average % dose per organ; value may range from 5.84 to 12.8; assay type: ADME, organism-based, Muscle tissue; conditions: in vivo
Rattus norvegicus [8] = species on record: Rattus norvegicus; assay: Effect of specific activity of compound on biodistribution in rats thyroid 1 hr after injection at the dose of 6.25 mg value expressed in average % dose per organ; value may range from 0.09 to 0.11; assay type: ADME, organism-based, Thyroid gland; conditions: in vivo
In short: as §1

Rattus norvegicus [9] = species on record: Rattus norvegicus; assay: Effect of specific activity of compound on biodistribution in rats blood 1 hr after injection at the dose of 2.5 mg value expressed in average % dose per organ; value may range from 0.58 to 0.71; assay type: ADME, organism-based; conditions: in vivo
In short: as §1

A Dose/g [1] of 0.602%, a Dose/g [2] of 0.039% and a Ratio (Rattus norvegicus [3]) of 37.3% were found for `Cc1cc(I)cc(CNCCCN(C)C)c1O` in this work. For the same molecule, the Ratio (Rattus norvegicus [4]) was 43%, the Ratio (Rattus norvegicus [5]) was 22.8% and the “Average dose per organ” value (Rattus norvegicus [6]) was 16.9%. For the same molecule, the “Average dose per organ” value (Rattus norvegicus [7]) was 9.24%, the “Average dose per organ” value (Rattus norvegicus [8]) was 0.1% and the “Average dose per organ” value (Rattus norvegicus [9]) was 0.65%.
